Laboratory results as given in ChEMBL document CHEMBL1629555, “Antimalarial activity of phenylthiazolyl-bearing hydroxamate-based histone deacetylase inhibitors” (Antimicrob Agents Chemother, 2008).
Active and inactive are the calls of the source. The calls are words filed in the database; no cut-off is given here.

Columns and labels:
Plasmodium berghei [1] = experiment: Antimalarial activity against Plasmodium berghei infected in mouse assessed as parasitemia level at 160 mg/kg/day for 3 days measured on day 6 in presence of 2 mg/kg/day chloroquine (reference value: 37%); assay type: functional
How it was run: (§1)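 Mice were infected ip with 10^6 P. berghei-parasitized erythrocytes. The compound was given orally once daily on days 3, 4 and 5 post-infection in hydroxyethylcellulose-Tween 20 vehicle, alone or together with chloroquine, with 5 mice per dose group. Parasitemia (%) was read on days 3 and 6, and cures were counted as animals cured out of 5.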

[2] = Half life in ICR mouse at 50 mg/kg/day, sc by LC/MS analysis; assay type: ADME, organism-based; parameters: route subcutaneous; conditions: in vivo
How it was run: (§2)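 Male ICR mice, 8 weeks old, got one 50 mg/kg dose either orally or subcutaneously, with three groups of six mice per route. One mouse per group was killed at 15, 30 and 60 min and at 3, 6 and 24 h. Plasma was deproteinized with 2 volumes of acetonitrile and analysed by LC-MS/MS on a C18 column against 0–500 ng/ml standards, with parent and acid metabolite measured in the same sample. Each six-mouse group was treated as one "animal" and fitted to a two-compartment model. AUC was taken by the linear trapezoidal rule extrapolated to infinity, and Cmax and Tmax were read per "animal".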

Plasmodium berghei [3] = experiment: Antimalarial activity against Plasmodium berghei infected in mouse assessed as parasitemia level at 32 mg/kg/day for 3 days measured on day 6 (reference value: 37%); assay type: functional; how it was run: as §1
Plasmodium berghei [4] = experiment: Antimalarial activity against Plasmodium berghei infected in mouse assessed as parasitemia level at 0.32 mg/kg/day for 3 days measured on day 6 in presence of 4 mg/kg/day chloroquine (reference value: 37%); assay type: functional
Plasmodium berghei [5] = experiment: Antimalarial activity against Plasmodium berghei infected in mouse assessed as effect on cure rate at single dose of 20 mg/kg/day, po for 3 days; assay type: functional, organism-based
How it was run: (§3)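 Mice were infected ip with 10^6 P. berghei-parasitized erythrocytes. The compound was given in hydroxyethylcellulose-Tween 20 vehicle, 5 mice per group, starting on day 3 post-infection. Regimens were once-daily or split daily oral doses over 3 days, subcutaneous dosing, or dosing over 7 days. Read-outs were posttreatment parasitemia on day 6 as a fraction of controls and the number of mice cured.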

Mus musculus [6] = experiment: Toxicity in Plasmodium berghei-infected mouse assessed as mortality at split dose of 130 mg/kg/day, po for 7 days; assay type: organism-based; parameters: route oral; conditions: in vivo, 168 h
Plasmodium berghei [7] = experiment: Antimalarial activity against Plasmodium berghei infected in mouse assessed as effect on cure rate at 160 mg/kg/day for 3 days measured on day 6 in presence of 2 mg/kg/day chloroquine; assay type: functional, organism-based; how it was run: as §1
Plasmodium falciparum [8] = experiment: Antimalarial activity against drug-resistant Plasmodium falciparum D6 infected in Aotus lemurinus lemurinus monkey; assay type: functional, organism-based
Plasmodium berghei [9] = experiment: Antimalarial activity against Plasmodium berghei infected in mouse assessed as parasitemia level at split dose of 640 mg/kg/day, po for 3 days measured on day 6 relative to control; assay type: functional
How it was run: (§4)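 Blood-stage P. berghei model: mice inoculated ip with 10^6 parasitized erythrocytes. Oral treatment for 3 days, with the daily dose split, in hydroxyethylcellulose-Tween 20 vehicle. Day-6 parasitemia expressed as a fraction of control parasitemia.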

Plasmodium berghei [10] = experiment: Antimalarial activity against Plasmodium berghei infected in mouse assessed as parasitemia level at 0.32 mg/kg/day for 3 days measured on day 3 (reference value: 0.46%); assay type: functional
[11] = Half life in ICR mouse at 50 mg/kg/day, po by LC/MS analysis; assay type: ADME, organism-based; parameters: route oral; conditions: in vivo; how it was run: as §2
Plasmodium berghei [12] = experiment: Antimalarial activity against Plasmodium berghei infected in mouse assessed as parasitemia level at single dose of 80 mg/kg/day, po for 3 days measured on day 6 relative to control; assay type: functional
How it was run: (§5)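 Mice infected intraperitoneally with 10^6 P. berghei-parasitized erythrocytes. Drug given orally once daily on days 3, 4 and 5 post-infection in hydroxyethylcellulose-Tween 20 vehicle, 5 mice per dose group. Parasitemia measured on day 6 and expressed as a fraction of untreated control parasitemia.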

Plasmodium falciparum [13] = experiment: Antimalarial activity against Plasmodium falciparum at 10 nM after 3.5 hrs; assay type: functional, organism-based
How it was run: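 Infected erythrocytes were exposed to compound for 3.5 h, washed, and returned to culture. Parasite growth was compared with matched controls after 48 h.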

Mus musculus [14] = experiment: Toxicity in Plasmodium berghei-infected mouse assessed as mortality at split dose of 130 mg/kg/day, sc for 3 days measured on day 5; assay type: organism-based; parameters: route subcutaneous; conditions: in vivo, 72 h
Plasmodium falciparum [15] = experiment: Antimicrobial activity against Plasmodium falciparum W2 at […] in presence of azithromycin; assay type: functional
How it was run: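 In vitro fixed-ratio isobologram using a SYBR green I fluorescence assay. […] IC50s were standardized and FIC50 and ΣFIC50 calculated by the Berenbaum method. Reported as the average ΣFIC across dilutions or the average maximum ΣFIC, from at least 2 experiments.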

Plasmodium berghei [16] = experiment: Antimalarial activity against Plasmodium berghei infected in mouse assessed as effect on cure rate at 160 mg/kg/day for 3 days; assay type: functional, organism-based; how it was run: as §1
Plasmodium berghei [17] = experiment: Antimalarial activity against Plasmodium berghei infected in mouse assessed as parasitemia level at split dose of 80 mg/kg/day, po for 3 days measured on day 6 relative to control; assay type: functional; how it was run: as §4
Plasmodium berghei [18] = experiment: Antimalarial activity against Plasmodium berghei infected in mouse assessed as parasitemia level at 160 mg/kg/day for 3 days measured on day 6 (reference value: 37%); assay type: functional; how it was run: as §1
Plasmodium berghei [19] = experiment: Antimalarial activity against Plasmodium berghei infected in mouse assessed as effect on cure rate at 130 mg/kg/day, sc for 3 days; assay type: functional, organism-based; how it was run: as §3
Plasmodium berghei [20] = experiment: Antimalarial activity against Plasmodium berghei infected in mouse assessed as parasitemia level at 12.8 mg/kg/day for 3 days measured on day 6 in presence of 16 mg/kg/day chloroquine (reference value: 37%); assay type: functional; how it was run: as §1
Plasmodium berghei [21] = experiment: Antimalarial activity against Plasmodium berghei infected in mouse assessed as effect on cure rate at 0.32 mg/kg/day for 3 days measured on day 6 in presence of 4 mg/kg/day chloroquine; assay type: functional, organism-based
Plasmodium falciparum [22] = experiment: Antimalarial activity against Plasmodium falciparum infected in mouse RAW264.7 cells; assay type: functional, organism-based
Mus musculus [23] = experiment: Toxicity in Plasmodium berghei-infected mouse assessed as mortality at split dose of 80 mg/kg/day, po for 3 days; assay type: organism-based; parameters: route oral; conditions: in vivo, 72 h
Plasmodium falciparum [24] = experiment: Antimicrobial activity against Plasmodium falciparum D6 infected in Aotus lemurinus lemurinus monkey at […] in presence of artemisinin; assay type: functional
Mus musculus [25] = experiment: Toxicity in Plasmodium berghei-infected mouse assessed as mortality at split dose of 160 mg/kg/day, po for 3 days; assay type: organism-based; parameters: route oral; conditions: in vivo, 72 h
Plasmodium berghei [26] = experiment: Antimalarial activity against Plasmodium berghei infected in mouse assessed as parasitemia level at single dose of 40 mg/kg/day, po for 3 days measured on day 6 relative to control; assay type: functional; how it was run: as §5
Mus musculus [27] = experiment: Toxicity in Plasmodium berghei-infected mouse assessed as mortality at split dose of 320 mg/kg/day, po for 3 days; assay type: organism-based; parameters: route oral; conditions: in vivo, 72 h
Plasmodium falciparum [28] = experiment: Antimalarial activity against chloroquine-resistant Plasmodium falciparum FVO infected in Aotus lemurinus […] monkey assessed as reduction in parasitemia at 16 mg/kg/day, po for 3 days; assay type: functional, organism-based
Plasmodium berghei [29] = experiment: Antimalarial activity against Plasmodium berghei infected in mouse assessed as parasitemia level at 0.32 mg/kg/day for 3 days measured on day 6 (reference value: 37%); assay type: functional

SMILES: Nc1cccc(-c2csc(NC(=O)CCCCCCC(=O)NO)n2)c1
- Activity (Plasmodium berghei [1]): 0.36%
- half-life [2]: 8.5 h
- Activity (Plasmodium berghei [3]): 21%
- Activity (Plasmodium berghei [4]): 0.024%
- Activity (Plasmodium berghei [5]): inactive
- Activity (Mus musculus [6]): Non-toxic
- Activity (Plasmodium berghei [7]): inactive
- IC50 (Plasmodium falciparum [8]): 800 pM
- fold change (FC) (Plasmodium berghei [9]): 0.001
- Activity (Plasmodium berghei [10]): 0.62%
- half-life [11]: 3.5 h
- fold change (FC) (Plasmodium berghei [12]): 0.096
- Activity (Plasmodium falciparum [13]): Active
- Activity (Mus musculus [14]): Toxic
- fractional inhibitory concentration index (FICI) (Plasmodium falciparum [15]): 1.5
- Activity (Plasmodium berghei [16]): inactive
- fold change (FC) (Plasmodium berghei [17]): 0.05
- Activity (Plasmodium berghei [18]): 8.8%
- Activity (Plasmodium berghei [19]): inactive
- Activity (Plasmodium berghei [20]): 0%
- Activity (Plasmodium berghei [21]): inactive
- IC50 (Plasmodium falciparum [22]): 590 pM
- Activity (Mus musculus [23]): Non-toxic
- fractional inhibitory concentration index (FICI) (Plasmodium falciparum [24]): 2.1
- Activity (Mus musculus [25]): Non-toxic
- fold change (FC) (Plasmodium berghei [26]): 0.12
- Activity (Mus musculus [27]): Non-toxic
- inhibition (Plasmodium falciparum [28]): inactive
- Activity (Plasmodium berghei [29]): 45%
